ChEMBL document CHEMBL3580574, “Design, Synthesis, and Biological Evaluation of Hexacyclic Tetracyclines as Potent, Broad Spectrum Antibacterial Agents” (J Med Chem, 2015)
In brackets after ≈: the same amount, converted by molar mass.

Key:
Type in all cases: functional
Staphylococcus aureus [1] = experiment: Antibacterial activity against tet(K) tetracycline-resistant Staphylococcus aureus 158 assessed as bacterial growth inhibition by susceptibility testing assay; conditions: Staphylococcus aureus, 158; read-out: MIC
Enterobacter cloacae = experiment: Antibacterial activity against tet(A) tetracycline-resistant Enterobacter cloacae 603 assessed as bacterial growth inhibition by susceptibility testing assay
Summary of the method: (§1)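 Broth microdilution MIC per CLSI in 96-well plates; compound stocks prepared and serially diluted in sterile deionized water; cation-adjusted Mueller Hinton broth prepared fresh and held at 4 °C before testing, supplemented with lysed horse blood as appropriate; runs accepted when comparator antibiotics fell within QC ranges for appropriate ATCC quality control strains.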

Enterococcus faecium = experiment: Antibacterial activity against tet(M) tetracycline-resistant Enterococcus faecium 404 assessed as bacterial growth inhibition by susceptibility testing assay
Staphylococcus aureus [2] = experiment: Antibacterial activity against Staphylococcus aureus 101 ATCC 29213 assessed as bacterial growth inhibition by susceptibility testing assay; conditions: Staphylococcus aureus, 101 ATCC 29213; read-out: MIC
Summary of the method: (§2)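 Broth microdilution MIC per CLSI in cation-adjusted Mueller Hinton broth, made fresh and held at 4 °C before testing. Medium supplemented with lysed horse blood where appropriate. Compound stocks prepared and serially diluted in sterile deionized water. Runs were accepted against QC ranges for comparator antibiotics and ATCC QC strains.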

Burkholderia cenocepacia = experiment: Antibacterial activity against Burkholderia cenocepacia 240 assessed as bacterial growth inhibition by susceptibility testing assay
Summary of the method: (§3)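 Medium supplemented with lysed horse blood where appropriate. Compound stocks prepared and serially diluted in sterile deionized water. Runs were accepted against QC ranges for comparator antibiotics and ATCC QC strains.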

Proteus mirabilis = experiment: Antibacterial activity against Proteus mirabilis 385 assessed as bacterial growth inhibition by susceptibility testing assay; summary of the method: as §2
Streptococcus pneumoniae = experiment: Antibacterial activity against tet(M) tetracycline-resistant Streptococcus pneumoniae 160 assessed as bacterial growth inhibition by susceptibility testing assay
[3] = test system: Stenotrophomonas maltophilia; experiment: Antibacterial activity against Stenotrophomonas maltophilia 256 assessed as bacterial growth inhibition by susceptibility testing assay; summary of the method: as §3
Klebsiella pneumoniae = experiment: Antibacterial activity against Klebsiella pneumoniae 457 harboring CTX-M-15 gene assessed as bacterial growth inhibition by susceptibility testing assay; conditions: Klebsiella pneumoniae, 457; read-out: MIC; summary of the method: as §1
Acinetobacter baumannii = experiment: Antibacterial activity against tet(B) tetracycline-resistant Acinetobacter baumannii 250 assessed as bacterial growth inhibition by susceptibility testing assay; summary of the method: as §1
Staphylococcus aureus [4] = experiment: Antibacterial activity against methicillin-resistant, tet(M) tetracycline-resistant Staphylococcus aureus 161 assessed as bacterial growth inhibition by susceptibility testing assay; summary of the method: as §1
Enterococcus faecalis = experiment: Antibacterial activity against tet(M) tetracycline-resistant Enterococcus faecalis 327 assessed as bacterial growth inhibition by susceptibility testing assay; summary of the method: as §1
Escherichia coli [5] = experiment: Antibacterial activity against Escherichia coli 107 ATCC 25922 assessed as bacterial growth inhibition by susceptibility testing assay; summary of the method: as §2
Pseudomonas aeruginosa = experiment: Antibacterial activity against Pseudomonas aeruginosa 555 BAA-47 assessed as bacterial growth inhibition by susceptibility testing assay; conditions: Pseudomonas aeruginosa, 555 BAA-47; read-out: MIC; summary of the method: as §2
Escherichia coli [6] = experiment: Antibacterial activity against tet(A) tetracycline-resistant Escherichia coli 155 assessed as bacterial growth inhibition by susceptibility testing assay; conditions: Escherichia coli, 155; read-out: MIC; summary of the method: as §1
[7] = Enterobacter cloacae, 603, read-out: MIC
[8] = Enterococcus faecium, 404, read-out: MIC
[9] = Burkholderia cenocepacia, 240, read-out: MIC
[10] = Proteus mirabilis, 385, read-out: MIC
[11] = Streptococcus pneumoniae, 160, read-out: MIC
[12] = Stenotrophomonas maltophilia, 256, read-out: MIC
[13] = Acinetobacter baumannii, 250, read-out: MIC
[14] = Staphylococcus aureus, 161, read-out: MIC
[15] = Enterococcus faecalis, 327, read-out: MIC
[16] = Escherichia coli, 107 ATCC 25922, read-out: MIC

In the case of `CN(C)c1cc(NC(=O)CNC(C)(C)C)c(O)c2c1C[C@H]1C[C@H]3[C@H](N(C)C)C(O)=C(C(N)=O)C(=O)[C@@]3(O)C(O)=C1C2=O` [TIGECYCLINE], the MIC (Staphylococcus aureus [1]) is reported as 0.125 µg/mL (≈ 0.213 µM), the MIC (Enterobacter cloacae; [7]) is reported as 4 µg/mL (≈ 6.83 µM) and the MIC (Enterococcus faecium; [8]) is reported as 0.0312 µg/mL (≈ 0.0533 µM). It also gave an MIC (Staphylococcus aureus [2]) of 0.0625 µg/mL (≈ 0.107 µM), an MIC (Burkholderia cenocepacia; [9]) of 16 µg/mL (≈ 27.3 µM) and an MIC (Proteus mirabilis; [10]) of 4 µg/mL (≈ 6.83 µM). For the same molecule, the MIC (Streptococcus pneumoniae; [11]) was 0.0156 µg/mL (≈ 0.0266 µM), the MIC [3, 12] was 2 µg/mL (≈ 3.41 µM) and the MIC (Klebsiella pneumoniae) was 1 µg/mL (≈ 1.71 µM). It also gave an MIC (Acinetobacter baumannii; [13]) of 8 µg/mL (≈ 13.7 µM), an MIC (Staphylococcus aureus [4]; [14]) of 0.125 µg/mL (≈ 0.213 µM) and an MIC (Enterococcus faecalis; [15]) of 0.125 µg/mL (≈ 0.213 µM). The MIC (Escherichia coli [5]; [16]) was 0.125 µg/mL (≈ 0.213 µM), the MIC (Pseudomonas aeruginosa) was 16 µg/mL (≈ 27.3 µM) and the MIC (Escherichia coli [6]) was 1 µg/mL (≈ 1.71 µM).
Molecule `CN(C)[C@@H]1C(O)=C(C(N)=O)C(=O)[C@@]2(O)C(O)=C3C(=O)c4c(O)c5c(c(OC(F)(F)F)c4C[C@H]3C[C@@H]12)[C@@H]1[C@@H](CCN1C)CN5` has an MIC (Staphylococcus aureus [1]) of at most 0.0156 µg/mL, an MIC (Enterobacter cloacae; [7]) of 0.5 µg/mL (≈ 0.822 µM) and an MIC (Enterococcus faecium; [8]) of at most 0.0156 µg/mL. It also gave an MIC (Staphylococcus aureus [2]) of 0.0625 µg/mL (≈ 0.103 µM), an MIC (Burkholderia cenocepacia; [9]) of 8 µg/mL (≈ 13.1 µM) and an MIC (Proteus mirabilis; [10]) of 2 µg/mL (≈ 3.29 µM). The MIC (Streptococcus pneumoniae; [11]) was at most 0.0156 µg/mL, the MIC [3, 12] was 0.25 µg/mL (≈ 0.411 µM) and the MIC (Klebsiella pneumoniae) was 0.5 µg/mL (≈ 0.822 µM). The MIC (Acinetobacter baumannii; [13]) was 1 µg/mL (≈ 1.64 µM), the MIC (Staphylococcus aureus [4]; [14]) was 0.125 µg/mL (≈ 0.205 µM) and the MIC (Enterococcus faecalis; [15]) was 0.0312 µg/mL (≈ 0.0513 µM). It also gave an MIC (Escherichia coli [5]; [16]) of at most 0.0156 µg/mL, an MIC (Pseudomonas aeruginosa) of 8 µg/mL (≈ 13.1 µM) and an MIC (Escherichia coli [6]) of 0.0312 µg/mL (≈ 0.0513 µM).
For `CN(C)[C@@H]1C(O)=C(C(N)=O)C(=O)[C@@]2(O)C(O)=C3C(=O)c4c(O)c5c(c(OC(F)(F)F)c4C[C@H]3C[C@@H]12)[C@@H]1[C@H](CN5)CC2CCCN21` (stereo not given in full), the MIC (Staphylococcus aureus [1]) was 0.0625 µg/mL (≈ 0.0985 µM), the MIC (Enterobacter cloacae; [7]) was 4 µg/mL (≈ 6.3 µM) and the MIC (Enterococcus faecium; [8]) was 0.0625 µg/mL (≈ 0.0985 µM). The MIC (Staphylococcus aureus [2]) was 0.25 µg/mL (≈ 0.394 µM), the MIC (Burkholderia cenocepacia; [9]) was 32 µg/mL (≈ 50.4 µM) and the MIC (Proteus mirabilis; [10]) was 4 µg/mL (≈ 6.3 µM). It also gave an MIC (Streptococcus pneumoniae; [11]) of at most 0.0156 µg/mL, an MIC [3, 12] of 4 µg/mL (≈ 6.3 µM) and an MIC (Klebsiella pneumoniae) of 2 µg/mL (≈ 3.15 µM). It also gave an MIC (Acinetobacter baumannii; [13]) of 16 µg/mL (≈ 25.2 µM), an MIC (Staphylococcus aureus [4]; [14]) of 1 µg/mL (≈ 1.58 µM) and an MIC (Enterococcus faecalis; [15]) of 0.125 µg/mL (≈ 0.197 µM). For the same molecule, the MIC (Escherichia coli [5]; [16]) was 0.0625 µg/mL (≈ 0.0985 µM), the MIC (Pseudomonas aeruginosa) was 8 µg/mL (≈ 12.6 µM) and the MIC (Escherichia coli [6]) was 0.25 µg/mL (≈ 0.394 µM).
For `CCCN1CC[C@@]2(C)CNc3c(O)c4c(c(F)c3[C@@H]12)C[C@H]1C[C@H]2[C@H](N(C)C)C(O)=C(C(N)=O)C(=O)[C@@]2(O)C(O)=C1C4=O`, the MIC (Staphylococcus aureus [1]) was 0.125 µg/mL (≈ 0.214 µM), the MIC (Enterobacter cloacae; [7]) was 16 µg/mL (≈ 27.4 µM) and the MIC (Enterococcus faecium; [8]) was 4 µg/mL (≈ 6.84 µM). It also gave an MIC (Staphylococcus aureus [2]) of 0.5 µg/mL (≈ 0.855 µM), an MIC (Burkholderia cenocepacia; [9]) of over 32 µg/mL and an MIC (Proteus mirabilis; [10]) of 32 µg/mL (≈ 54.7 µM). For the same molecule, the MIC (Streptococcus pneumoniae; [11]) was 0.5 µg/mL (≈ 0.855 µM), the MIC [3, 12] was 4 µg/mL (≈ 6.84 µM) and the MIC (Klebsiella pneumoniae) was 16 µg/mL (≈ 27.4 µM). For the same molecule, the MIC (Acinetobacter baumannii; [13]) was 16 µg/mL (≈ 27.4 µM), the MIC (Staphylococcus aureus [4]; [14]) was 8 µg/mL (≈ 13.7 µM) and the MIC (Enterococcus faecalis; [15]) was 8 µg/mL (≈ 13.7 µM). The MIC (Escherichia coli [5]; [16]) was 1 µg/mL (≈ 1.71 µM), the MIC (Pseudomonas aeruginosa) was over 32 µg/mL and the MIC (Escherichia coli [6]) was 4 µg/mL (≈ 6.84 µM).
With `CN(C)[C@@H]1C(O)=C(C(N)=O)C(=O)[C@@]2(O)C(O)=C3C(=O)c4c(O)c5c(c(F)c4C[C@H]3C[C@@H]12)[C@@H]1[C@@H](CCN1C)CN5` (stereo in doubt; 10b) the MIC (Staphylococcus aureus [1]) was 0.125 µg/mL (≈ 0.23 µM), the MIC (Enterobacter cloacae) was 2 µg/mL (≈ 3.69 µM) and the MIC (Enterococcus faecium) was 1 µg/mL (≈ 1.84 µM). For the same molecule, the MIC (Staphylococcus aureus [2]) was 0.5 µg/mL (≈ 0.922 µM), the MIC (Burkholderia cenocepacia) was 32 µg/mL (≈ 59 µM) and the MIC (Proteus mirabilis) was 2 µg/mL (≈ 3.69 µM). It also gave an MIC (Streptococcus pneumoniae) of 0.125 µg/mL (≈ 0.23 µM), an MIC [3] of 4 µg/mL (≈ 7.37 µM) and an MIC (Klebsiella pneumoniae) of 1 µg/mL (≈ 1.84 µM). The MIC (Acinetobacter baumannii) was 8 µg/mL (≈ 14.7 µM), the MIC (Staphylococcus aureus [4]) was 4 µg/mL (≈ 7.37 µM) and the MIC (Enterococcus faecalis) was 4 µg/mL (≈ 7.37 µM). For the same molecule, the MIC (Escherichia coli [5]) was 0.25 µg/mL (≈ 0.461 µM), the MIC (Pseudomonas aeruginosa) was 8 µg/mL (≈ 14.7 µM) and the MIC (Escherichia coli [6]) was 1 µg/mL (≈ 1.84 µM).
Molecule `CN(C)CCN1CC[C@H]2CNc3c(O)c4c(c(F)c3[C@H]21)C[C@H]1C[C@H]2[C@H](N(C)C)C(O)=C(C(N)=O)C(=O)[C@@]2(O)C(O)=C1C4=O` has an MIC (Staphylococcus aureus [1]) of 1 µg/mL (≈ 1.67 µM), an MIC (Enterobacter cloacae; [7]) of over 32 µg/mL and an MIC (Enterococcus faecium; [8]) of 4 µg/mL (≈ 6.67 µM). It also gave an MIC (Staphylococcus aureus [2]) of 4 µg/mL (≈ 6.67 µM), an MIC (Burkholderia cenocepacia; [9]) of over 32 µg/mL and an MIC (Proteus mirabilis; [10]) of over 32 µg/mL. It also gave an MIC (Streptococcus pneumoniae; [11]) of 1 µg/mL (≈ 1.67 µM), an MIC [3, 12] of over 32 µg/mL and an MIC (Klebsiella pneumoniae) of 32 µg/mL (≈ 53.4 µM). It also gave an MIC (Acinetobacter baumannii; [13]) of over 32 µg/mL, an MIC (Staphylococcus aureus [4]; [14]) of 16 µg/mL (≈ 26.7 µM) and an MIC (Enterococcus faecalis; [15]) of 8 µg/mL (≈ 13.3 µM). For the same molecule, the MIC (Escherichia coli [5]; [16]) was 8 µg/mL (≈ 13.3 µM), the MIC (Pseudomonas aeruginosa) was over 32 µg/mL and the MIC (Escherichia coli [6]) was over 32 µg/mL.
`CN(C)[C@@H]1C(O)=C(C(N)=O)C(=O)[C@@]2(O)C(O)=C3C(=O)c4c(O)c5c(c(F)c4C[C@H]3C[C@@H]12)C1NCCC1CN5` (mixture of isomers) gave an MIC (Staphylococcus aureus [1]) of 0.5 µg/mL, an MIC (Enterobacter cloacae; [7]) of 8 µg/mL and an MIC (Enterococcus faecium; [8]) of 1 µg/mL. For the same molecule, the MIC (Staphylococcus aureus [2]) was 2 µg/mL, the MIC (Burkholderia cenocepacia; [9]) was over 32 µg/mL and the MIC (Proteus mirabilis; [10]) was 0.5 µg/mL. The MIC (Streptococcus pneumoniae; [11]) was 0.5 µg/mL, the MIC [3, 12] was over 32 µg/mL and the MIC (Klebsiella pneumoniae) was 2 µg/mL. The MIC (Acinetobacter baumannii; [13]) was over 32 µg/mL, the MIC (Staphylococcus aureus [4]; [14]) was 4 µg/mL and the MIC (Enterococcus faecalis; [15]) was 2 µg/mL. It also gave an MIC (Escherichia coli [5]; [16]) of 0.5 µg/mL, an MIC (Pseudomonas aeruginosa) of 32 µg/mL and an MIC (Escherichia coli [6]) of 1 µg/mL.
